From PubChem
Sampled rows, rich in hits. Any-hit rate of the full collection: about 3.2%.
DAX1 inh-1 – blocks DAX1 repression of SF-1 activated StAR promoter; inhibition, % at 6.8 µM; HEK293T StAR-luciferase reporter, SF-1/DAX-1 repression relief; 370,000 tested, 1.1% active;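 active = inhibition above the mean over all tested compounds plus 3 SD, cut at about 3.6% in these data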;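 note: higher inhibition means more luminescence from relief of DAX-1 repression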
NR2E3 ag-1 – NR2E3 (human) agonism. 320,000 tested, 0.12% active. inhibition of corepressor binding, % at 4.78 µM. Q9Y5X4. GST-NR2E3/biotin-RetCOR TR-FRET, 1536-well;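 active = percent inhibition above the cutoff of mean plus 3 SD of all tested compounds, set per screening campaign, cut at about 20% in these data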
Target sequence (Q9Y5X4 whole entry, looked up): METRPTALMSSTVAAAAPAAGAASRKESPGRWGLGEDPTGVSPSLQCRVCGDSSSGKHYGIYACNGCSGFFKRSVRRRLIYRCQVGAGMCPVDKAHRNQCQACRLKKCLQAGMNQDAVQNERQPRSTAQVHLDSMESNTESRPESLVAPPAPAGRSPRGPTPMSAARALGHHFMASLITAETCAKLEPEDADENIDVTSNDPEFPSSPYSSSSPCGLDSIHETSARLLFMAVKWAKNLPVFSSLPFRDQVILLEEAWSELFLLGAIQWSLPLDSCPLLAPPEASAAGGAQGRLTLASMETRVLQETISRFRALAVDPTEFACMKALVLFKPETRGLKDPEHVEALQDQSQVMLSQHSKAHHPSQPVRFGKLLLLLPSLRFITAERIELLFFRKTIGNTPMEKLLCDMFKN
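Material: NR2E3–RetCOR corepressor complex / Incubation: Compound–protein incubation for 5 h at 4 °C / Dosing: compound at 4.8 µM, single dose / Detection: time-resolved FRET / Benchmarks: high control biotin, low control 0.6% DMSO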
GASC-1 inh – blocks human GASC-1 demethylase activity; 330,000 tested, 0.069% active; GST-JMJD2C(1-420) H3K9me3 demethylation, DELFIA europium; inhibition, % at 2.35 µM;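 active = more than half of a compound's replicate wells show inhibition beyond 50%, single wells judged on their own value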;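 note: signal counts dimethyl H3K9 product captured on neutravidin plate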
NR2E3 ag-2 – activates human NR2E3 receptor; Q9Y5X4; CHO-S Gal4-NCOR/VP16-NR2E3 two-hybrid, luciferase; inhibition of corepressor binding, % at 3.98 µM; 360,000 tested, 0.35% active;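 active = inhibition above the mean of all tested compounds plus 3 SD, cut at about 70% in these data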;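 note: higher means lower luciferase signal from less NR2E3 corepressor binding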
DAX1 inh-2 – inhibitors of human orphan nuclear receptor DAX1 (NR0B1) | P51843 | HEK293 Gal4-DAX1 luciferase reporter, luminescence | inhibition, % at 6.75 µM | 340,000 tested, 0.99% active;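 active = inhibition above the mean over all tested compounds plus 3 SD, cut at about 4.2% in these data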;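 note: inhibition shows as a rise in luminescence from relieved DAX1 repression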
SMARCA2 activ – activators of SMARCA2 function. 370,000 tested, 1% active. MG213 cells, MMTV-luciferase reporter, dexamethasone, overnight. AID 652017. activation, % at 9.1 µM; in the data active = activation above about 7.8%
Large screens that a line does not name were inactive.

N#CCCN1CCN(S(=O)(=O)c2ccc3c(c2)CCC3)CC1	none
O=C(N/N=C/c1cccnc1)c1[nH]ncc1Br	none
CC(C)c1ccc(NC(=O)C2=NNC(=O)CC2)cc1	DAX1 inh-2 5.3
O=C(N/N=C/c1ccccn1)c1cc(-c2ccc3ccccc3c2)n[nH]1	none
Cc1cc(C(C#N)c2ccc(Cl)cc2)c(Cl)cc1NC(=O)c1cc(I)cc(I)c1O (stereo not drawn)	NR2E3 ag-2 101
Cc1ccc(N2CCN(/N=C\c3cccnc3)CC2)cc1	none (no result: NR2E3 ag-1, GASC-1 inh, NR2E3 ag-2, DAX1 inh-2)
COC(=O)[C@H](C(C)C)N(CCc1cn(Cc2ccccc2)nn1)S(=O)(=O)c1ccccc1Br	none (no result: NR2E3 ag-1, GASC-1 inh, NR2E3 ag-2, DAX1 inh-2)
CC(=O)c1cccc(NS(=O)(=O)c2ccc(C(=O)Nc3ccccc3)cc2)c1	NR2E3 ag-2 75.0
COCCN(C(=O)COC(=O)c1ccc2c(c1)OCO2)c1c(N)n(Cc2ccccc2)c(=O)[nH]c1=O	DAX1 inh-2 4.4 (no result: NR2E3 ag-1, GASC-1 inh)
COc1cc2c3c(c1)c(N=NC(N)=S)c(O)n3C(C)(C)C=C2C	DAX1 inh-2 7.1
CCCC[C@H]1C2CC(OC(=O)Nc3ccccc3Cl)C(C2)[C@H]2CCCCN21 (stereo partly drawn)	none (no result: NR2E3 ag-1, GASC-1 inh, NR2E3 ag-2, DAX1 inh-2)
CCOc1ccc(N(C(C)=O)C2C=CS(=O)(=O)C2)cc1 (stereo not drawn)	DAX1 inh-2 5.3
CC(C)(C)N(Cc1cn(CC2CCCCC2)nn1)S(=O)(=O)c1ccc(F)cc1Br	none (no result: NR2E3 ag-1, GASC-1 inh, NR2E3 ag-2, DAX1 inh-2)
Cc1ccccc1Nc1nnc(SCC2CCCCO2)s1 (stereo not drawn)	DAX1 inh-1 4.2
COC(=O)c1ccccc1S(=O)(=O)N1CCC(C(=O)NCC2CCCO2)CC1 (stereo not drawn)	DAX1 inh-2 4.3
Cc1cc(C)c2cc(C(=O)N3CCC(N4CCCCC4)CC3)[nH]c2c1	DAX1 inh-1 4.3
COc1ccc(CN(C)S(=O)(=O)c2nnc(NC(=O)c3cccc(OC)c3)s2)cc1	none
Cc1ccc(C(=O)NCC(=O)OCC(=O)N(CC(C)C)c2c(N)n(Cc3ccccc3)c(=O)[nH]c2=O)s1	none (no result: NR2E3 ag-1, GASC-1 inh)
CCc1c(C)sc(NC(=S)N2CCN(CC)CC2)c1C(=O)OC	DAX1 inh-2 5.2
O=[N+]([O-])c1ccc(CSc2nc3ccccc3o2)cc1	DAX1 inh-1 3.6
c1ccc(-c2noc(-c3cccnc3)n2)nc1	none
C=CCNC(=O)CCC(=O)NNc1nc2ccccc2c2nc(-c3ccccc3)nn12	none
C=CCSc1nc2ccccc2c2nc(-c3ccccc3)nn12	DAX1 inh-2 4.7
COc1ccc(NC(=O)CN(C)C(=O)c2cccc(S(=O)(=O)Nc3ccc(F)cc3)c2)cc1	none
COc1ccc(C2CC(c3ccc(C)o3)=NN2C(C)=O)cc1 (stereo not drawn)	none
CCOC(=O)COc1ccc(Oc2nc(C)cc(OC)n2)nn1	SMARCA2 activ 7.8
CC1(C)CC2CC(C)(CN2C(=O)c2ccc([N+](=O)[O-])cc2[N+](=O)[O-])C1 (stereo not drawn)	DAX1 inh-2 6.7
Cc1ccc(S(=O)(=O)N2C[C@H]3N(C(=O)OC(C)C)N(C(=O)OC(C)C)C[C@H](OC(=O)NCc4ccccc4)[C@@]3(O)C2)cc1	none (no result: NR2E3 ag-1, GASC-1 inh)
CCOC(=O)[C@]12CCCCC/C=C\1N(CCc1ccc(Cl)cc1)C(=O)[C@H]2CC(=O)NCC1CCCCC1	none (no result: NR2E3 ag-1, GASC-1 inh, NR2E3 ag-2, DAX1 inh-2)
Cn1cccc1-c1nc2ccc(NC(=O)c3cccs3)cc2[nH]1	GASC-1 inh 58
CC(=O)C1(C(=O)NCc2ccccc2)CC(c2ccccn2)=NO1 (stereo not drawn)	none (no result: NR2E3 ag-1, GASC-1 inh, NR2E3 ag-2, DAX1 inh-2)
CCOc1ccc(CC(=O)N/N=C/c2cccnc2)cc1	none (no result: GASC-1 inh)
COC(=O)N(C)C[C@H]1OCc2cnnn2CCCC(=O)N([C@H](C)CO)C[C@@H]1C	none (no result: NR2E3 ag-1, GASC-1 inh, NR2E3 ag-2, DAX1 inh-2)
O=C(CCCN1C(=O)c2ccccc2C1=O)Nc1nc2ccccc2[nH]1	DAX1 inh-2 4.8
Cc1cccc(NC(=O)CC2Nc3cccc4cccc(c34)NC2=O)c1 (stereo not drawn)	GASC-1 inh 51
CCCCN(C(=O)CCC(=O)Nc1cc(C)on1)C(C(=O)NC(C)(C)C)c1ccccc1Cl (stereo not drawn)	none
O=c1[nH]c2cc([N+](=O)[O-])ccc2c2ccccc12	none (no result: NR2E3 ag-1, GASC-1 inh)
